Measurements of several laboratories.
Compare with care: the assays were run in different laboratories.
Cell line: OVCAR-5
Effect on: cell growth or viability

COc1ccc(-c2ccc(-c3ccc(C(=N)N)nc3)s2)cc1  GI50 (SRB): 1.67 µM
COc1ccc(C(=O)/C=C/c2cccc(Cl)c2)cc1S(N)(=O)=O  GI50 (SRB; 48 h): 1.9 µM
CC[C@@H]1C=CC(=O)O[C@@H]1C[C@@H](O)[C@H](C)[C@H](O)[C@@H](C)Cc1ccc(F)cc1  GI50 (MTT; 48 h): 0.0165 µM
COc1cc(-c2ccc(-c3ccc(C(=N)N)nc3)s2)cc(OC)c1OC  GI50 (SRB): 2.1 µM
COc1cccc(Oc2ccccc2NC(=O)CNC(=O)c2cccc3ccccc23)c1  GI50 (SRB; 48 h): 1.12 µM
CC[C@@H]1C=CC(=O)O[C@@H]1C[C@@H](O)[C@H](C)[C@H](OC)[C@@H](C)Cc1ccc(F)cc1  GI50 (MTT; 48 h): 0.0753 µM
COc1ccccc1/C=C/C(=O)c1ccc(OC)c(S(N)(=O)=O)c1  GI50 (SRB; 48 h): 2.2 µM
S=C([S][Au-][P+](CCCCCC[P+]([Au-][S]C(=S)n1cccn1)(c1ccccc1)c1ccccc1)(c1ccccc1)c1ccccc1)n1cccn1  GI50: 3.63 µM
CCN1CCN(Cc2ccc(Nc3ncc(F)c(-c4cc(F)c5nc(C)n(C(C)C)c5c4)n3)nc2)CC1  IC50 (CCK-8): 2.5 µM
Cc1cc(C)n(C(=S)[S][Au][PH](CCCCCC[PH]([Au][S]C(=S)n2nc(C)cc2C)(c2ccccc2)c2ccccc2)(c2ccccc2)c2ccccc2)n1  GI50: 1.21 µM
C/C=C/C[C@H](C)[C@@H](OC)[C@@H](C)[C@H](O)C[C@H]1OC(=O)C=C[C@H]1CC  GI50 (MTT; 48 h): 0.0219 µM
